The nature of series [1]: Permeability at pH 5.5 by PAMPA. Type of series: ADME. Conditions: read-out: permeability.
The target in series [2] is Cytochrome P450 2D6 (Homo sapiens, UniProt P10635). The series can be described thus: Inhibition of recombinant human CYP2D6. Type of series: ADME.
Series [3] is described as follows: AUC (0 to 24 hrs) in mouse xenografted with human SKOV3 cells assessed in tumor at 20 mg/kg, po qd for 5 days measured upto 24 hrs after dosing. Type of series: ADME, organism-based. The arrangement: route oral, dose 20 mg/kg, time 5 day. Put shortly:
(§1)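 nu/nu nude mice carrying SKOV3 tumors grown 2 weeks; dosed QD for 5 days starting day 14. On day 18, tumor sampled at 2, 6 and 24 h for drug level and kynurenine. […] Kyn reduction measured at steady state after the 5th dose, taken as area under the Kyn concentration–time curve 0–24 h versus vehicle control.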

Series [4] can be described thus: Permeability across apical to basolateral side in human Caco2 cells. Type of series: ADME, cell-based. Conditions: Caco-2, read-out: permeability.
In series [5] the target is T1, Cytochrome P450 2C8 (Homo sapiens, UniProt P10632).
T1 sequence (P10632 whole entry): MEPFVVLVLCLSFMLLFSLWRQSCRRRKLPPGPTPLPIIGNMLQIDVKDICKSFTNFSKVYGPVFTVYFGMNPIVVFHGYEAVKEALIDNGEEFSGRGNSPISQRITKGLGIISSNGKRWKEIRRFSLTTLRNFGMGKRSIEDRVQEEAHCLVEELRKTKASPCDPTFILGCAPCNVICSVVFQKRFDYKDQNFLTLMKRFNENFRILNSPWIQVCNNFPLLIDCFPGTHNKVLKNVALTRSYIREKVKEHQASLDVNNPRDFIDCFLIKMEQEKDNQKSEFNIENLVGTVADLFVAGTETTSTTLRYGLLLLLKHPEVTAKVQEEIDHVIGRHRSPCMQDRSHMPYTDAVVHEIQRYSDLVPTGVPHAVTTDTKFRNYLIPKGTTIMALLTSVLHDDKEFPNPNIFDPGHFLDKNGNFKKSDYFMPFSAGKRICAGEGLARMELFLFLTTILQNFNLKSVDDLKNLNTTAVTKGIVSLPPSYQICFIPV
Put plainly: Inhibition of recombinant human CYP2C8. Format: ADME.

Series [6] concerns the target Cytochrome P450 3A4 (Homo sapiens, UniProt P08684). The series can be described thus: Inhibition of recombinant human CYP3A4. Type of series: ADME.
For series [7], the target named is Indoleamine 2,3-dioxygenase 1 (Mus musculus, UniProt P28776). The series can be described thus: Inhibition of IDO1 in recombinant IFN-gamma induced mouse M109 cells incubated for 18 hrs by fluorescence microplate reader assay. Type of series: cell-based. The method in brief: (§2)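 HeLa (human) or M109 (murine) cells induced with IFNγ to express IDO1, then cellular IDO1 activity measured; values are the average of N = 2 unless noted.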

Series [8] in a line: Metabolic stability assessed as human UGT-mediated metabolism by measuring half life. Format: ADME.
Series [9] concerns the target T2, Indoleamine 2,3-dioxygenase 1 (Homo sapiens, UniProt P14902). Put plainly: Inhibition of IDO1 in recombinant IFN-gamma induced human HeLa cells incubated for 18 hrs by fluorescence microplate reader assay. The method in brief: as §2
The nature of series [10]: Metabolic stability assessed as cynomolgus monkey CYP-mediated metabolism by measuring half life. Type of series: ADME, Macaca fascicularis.
A short description of series [11]: Metabolic stability assessed as dog UGT -mediated metabolism by measuring half life. Format: ADME, Canis lupus familiaris.
For series [12], the target named is T3, Cytochrome P450 1A2 (Homo sapiens, UniProt P05177).
T3 sequence (P05177 whole entry): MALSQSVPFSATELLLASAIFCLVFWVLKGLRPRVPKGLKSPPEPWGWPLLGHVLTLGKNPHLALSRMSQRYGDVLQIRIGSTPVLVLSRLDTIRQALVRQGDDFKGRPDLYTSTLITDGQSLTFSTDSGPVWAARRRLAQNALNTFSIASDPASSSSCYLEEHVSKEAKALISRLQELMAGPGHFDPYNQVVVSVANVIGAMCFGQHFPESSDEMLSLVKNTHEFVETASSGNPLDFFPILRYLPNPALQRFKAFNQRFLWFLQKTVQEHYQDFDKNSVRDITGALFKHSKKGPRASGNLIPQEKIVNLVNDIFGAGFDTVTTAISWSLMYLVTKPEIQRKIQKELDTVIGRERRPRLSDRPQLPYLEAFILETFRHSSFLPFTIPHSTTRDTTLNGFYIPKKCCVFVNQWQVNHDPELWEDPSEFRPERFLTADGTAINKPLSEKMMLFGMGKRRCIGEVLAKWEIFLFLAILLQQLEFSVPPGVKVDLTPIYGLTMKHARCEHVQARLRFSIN
The series can be described thus: Inhibition of recombinant human CYP1A2. Format: ADME.

Series [13] can be described thus: Metabolic stability assessed as rat UGT -mediated metabolism by measuring half life. Type of series: ADME.
A short description of series [14]: Metabolic stability assessed as rat CYP-mediated metabolism by measuring half life. Format: ADME.
Series [15] in a line: Permeability across basolateral to apical side in human Caco2 cells. Type of series: ADME, cell-based. Conditions: Caco-2, read-out: permeability.
The nature of series [16]: Metabolic stability assessed as mouse CYP-mediated metabolism by measuring half life. Type of series: ADME.
Series [17] in a line: Metabolic stability in rat liver microsomes assessed as parent compound remaining at 0.5 uM after 10 mins. Format: ADME, Microsome. The conditions noted are these: read-out: Stabilty. Put shortly:
(§3)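 Parent compound at 0.5 μM incubated 10 min with 1 mg/mL human, mouse or rat liver microsomes; fraction of parent remaining reported; average of N = 2 unless noted.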

Series [18] can be described thus: Metabolic stability assessed as human CYP-mediated metabolism by measuring half life. Type of series: ADME.
Series [19] has as its target T2, Indoleamine 2,3-dioxygenase 1. The series can be described thus: Inhibition of IDO1 in IFN-gamma/LPS induced human whole blood assessed as tryptophan/kynurenine level measured after 18 hrs by RapidFire mass spectrometry. Type of series: tissue-based.
Series [20] can be described thus: Metabolic stability in mouse liver microsomes assessed as parent compound remaining at 0.5 uM after 10 mins. Type of series: ADME, Microsome. The conditions noted are these: read-out: Stabilty. Put shortly: as §3
A short description of series [21]: Metabolic stability in human liver microsomes assessed as parent compound remaining at 0.5 uM after 10 mins. Type of series: ADME, Microsome. Conditions: read-out: Stabilty. The method in brief:
as §3

Series [22] in a line: Metabolic stability assessed as dog CYP-mediated metabolism by measuring half life. Type of series: ADME, Canis lupus familiaris.
The target of series [23] is Cytochrome P450 2C19 (Homo sapiens, UniProt P33261). The series can be described thus: Inhibition of recombinant human CYP2C19. Type of series: ADME.
The nature of series [24]: Metabolic stability assessed as cynomolgus monkey UGT -mediated metabolism by measuring half life. Type of series: ADME, Macaca fascicularis.
A short description of series [25]: Metabolic stability assessed as mouse UGT -mediated metabolism by measuring half life. Type of series: ADME.
Series [26] deals with Cytochrome P450 2C9 (Homo sapiens, UniProt P11712). Put plainly: Inhibition of recombinant human CYP2C9. Format: ADME.
A short description of series [27]: Permeability at pH 7.4 by PAMPA. Type of series: ADME. The conditions noted are these: read-out: permeability.
Series [28] addresses T4, PXR (NR1I2) (Homo sapiens, UniProt O75469).
T4 sequence (O75469 whole entry): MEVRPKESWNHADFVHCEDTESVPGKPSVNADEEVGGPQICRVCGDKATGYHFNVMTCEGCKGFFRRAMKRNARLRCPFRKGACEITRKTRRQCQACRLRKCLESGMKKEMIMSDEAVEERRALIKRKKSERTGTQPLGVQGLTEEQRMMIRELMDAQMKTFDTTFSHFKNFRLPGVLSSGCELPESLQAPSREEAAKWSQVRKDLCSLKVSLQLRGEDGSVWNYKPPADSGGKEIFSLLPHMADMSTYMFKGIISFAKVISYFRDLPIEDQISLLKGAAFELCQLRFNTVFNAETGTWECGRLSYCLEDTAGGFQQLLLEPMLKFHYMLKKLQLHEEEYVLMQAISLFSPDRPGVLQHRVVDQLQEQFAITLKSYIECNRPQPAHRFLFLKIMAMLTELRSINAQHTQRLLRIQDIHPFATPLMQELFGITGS
Put plainly: Transactivation of PXR (unknown origin) assessed as CYP450 induction relative to rifampicin.

For series [29], the target named is T5, Nuclear receptor subfamily 1 group I member 2 (Homo sapiens, UniProt O75469).
T5 sequence (O75469 whole entry): T4 sequence (O75469 whole entry)
The series can be described thus: Transactivation of PXR (unknown origin) assessed as CYP450 induction.

Series [30] can be described thus: In vivo inhibition of IDO1 in mouse xenografted with human SKOV3 cells assessed as reduction in tumor kynurenine AUEC at 60 mg/kg, po qd for 5 days measured upto 24 hrs after dosing relative to vehicle treated control. Format: functional. Conditions: SK-OV-3, po, 120 h, time 5 day. Put shortly:
as §1

Series [31] can be described thus: in vivo. The conditions noted are these: mouse, tumor, po, 60 mg/kg.
Series [32] in a line: Induction of proliferation of human T eff cells by T cell/DC mixed lymphocyte reaction (MLR) assay.

Data on three compounds can be found in ChEMBL document CHEMBL4715934, “Discovery of Imidazopyridines as Potent Inhibitors of Indoleamine 2,3-Dioxygenase 1 for Cancer Immunotherapy” (ACS Med Chem Lett, 2021).

T2 sequence (P14902 whole entry): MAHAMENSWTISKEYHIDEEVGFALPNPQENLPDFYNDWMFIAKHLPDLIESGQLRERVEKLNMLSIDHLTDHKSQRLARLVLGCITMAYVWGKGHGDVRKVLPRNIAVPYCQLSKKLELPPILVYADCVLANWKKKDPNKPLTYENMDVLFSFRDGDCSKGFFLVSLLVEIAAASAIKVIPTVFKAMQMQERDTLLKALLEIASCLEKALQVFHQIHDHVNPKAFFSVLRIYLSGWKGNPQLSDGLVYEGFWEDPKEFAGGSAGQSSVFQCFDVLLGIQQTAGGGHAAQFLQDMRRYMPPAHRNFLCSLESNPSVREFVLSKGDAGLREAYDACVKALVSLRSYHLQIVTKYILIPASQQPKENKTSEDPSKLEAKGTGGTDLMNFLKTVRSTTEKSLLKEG
Chain of Indoleamine 2,3-dioxygenase 1 (Mus musculus, UniProt P28776) (P28776 whole entry): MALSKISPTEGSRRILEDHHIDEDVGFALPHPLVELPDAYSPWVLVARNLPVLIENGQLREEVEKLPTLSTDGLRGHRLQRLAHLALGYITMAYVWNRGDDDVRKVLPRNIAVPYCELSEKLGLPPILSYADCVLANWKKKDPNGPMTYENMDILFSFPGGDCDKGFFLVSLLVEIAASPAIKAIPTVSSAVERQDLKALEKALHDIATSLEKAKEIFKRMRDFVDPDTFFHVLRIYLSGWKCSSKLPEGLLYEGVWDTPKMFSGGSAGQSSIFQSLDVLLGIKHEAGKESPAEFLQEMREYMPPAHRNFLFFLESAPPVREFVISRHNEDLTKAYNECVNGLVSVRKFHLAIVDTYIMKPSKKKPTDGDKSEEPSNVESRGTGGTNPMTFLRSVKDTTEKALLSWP
Chain of Cytochrome P450 2C19 (P33261 whole entry): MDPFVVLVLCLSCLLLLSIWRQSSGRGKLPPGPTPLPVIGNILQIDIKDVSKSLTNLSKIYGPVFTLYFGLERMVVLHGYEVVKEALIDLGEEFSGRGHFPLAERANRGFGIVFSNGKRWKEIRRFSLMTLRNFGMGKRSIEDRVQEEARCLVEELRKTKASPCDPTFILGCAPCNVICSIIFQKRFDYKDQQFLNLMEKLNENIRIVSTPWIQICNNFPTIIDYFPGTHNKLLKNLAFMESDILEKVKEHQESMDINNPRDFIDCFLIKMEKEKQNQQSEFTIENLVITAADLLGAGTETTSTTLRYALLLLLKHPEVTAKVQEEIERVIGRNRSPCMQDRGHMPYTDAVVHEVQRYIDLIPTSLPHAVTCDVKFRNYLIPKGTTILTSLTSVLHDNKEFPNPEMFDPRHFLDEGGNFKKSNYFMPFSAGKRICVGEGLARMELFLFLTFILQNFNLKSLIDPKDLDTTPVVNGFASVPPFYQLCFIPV
Chain of Cytochrome P450 2C9 (P11712 whole entry): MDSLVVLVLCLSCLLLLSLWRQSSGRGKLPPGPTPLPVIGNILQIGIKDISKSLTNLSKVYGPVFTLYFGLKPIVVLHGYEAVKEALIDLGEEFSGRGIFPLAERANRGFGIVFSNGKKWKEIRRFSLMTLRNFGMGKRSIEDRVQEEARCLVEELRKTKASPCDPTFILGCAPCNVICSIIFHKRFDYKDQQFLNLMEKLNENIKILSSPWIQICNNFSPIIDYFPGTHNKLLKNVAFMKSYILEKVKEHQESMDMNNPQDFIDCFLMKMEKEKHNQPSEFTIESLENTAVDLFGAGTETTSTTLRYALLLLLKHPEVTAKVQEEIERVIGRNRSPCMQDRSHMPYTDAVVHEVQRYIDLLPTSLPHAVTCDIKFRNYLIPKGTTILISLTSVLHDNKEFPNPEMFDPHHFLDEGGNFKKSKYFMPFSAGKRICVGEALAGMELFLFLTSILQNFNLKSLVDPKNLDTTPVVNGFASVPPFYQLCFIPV
Chain of Cytochrome P450 3A4 (P08684 whole entry): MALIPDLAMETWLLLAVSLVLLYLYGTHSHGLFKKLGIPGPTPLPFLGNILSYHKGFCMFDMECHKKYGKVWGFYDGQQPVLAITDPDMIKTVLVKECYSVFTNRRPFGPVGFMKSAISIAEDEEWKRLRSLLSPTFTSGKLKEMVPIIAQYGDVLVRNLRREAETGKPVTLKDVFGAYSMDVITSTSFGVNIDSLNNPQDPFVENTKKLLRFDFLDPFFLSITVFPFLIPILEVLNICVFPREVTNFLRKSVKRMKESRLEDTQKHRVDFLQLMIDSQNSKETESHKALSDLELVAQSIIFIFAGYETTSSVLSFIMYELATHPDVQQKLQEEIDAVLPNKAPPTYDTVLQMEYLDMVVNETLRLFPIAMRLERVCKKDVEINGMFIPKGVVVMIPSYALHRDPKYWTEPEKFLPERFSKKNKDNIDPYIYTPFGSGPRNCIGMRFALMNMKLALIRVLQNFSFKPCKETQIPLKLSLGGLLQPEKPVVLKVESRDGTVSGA
Chain of Cytochrome P450 2D6 (P10635 whole entry): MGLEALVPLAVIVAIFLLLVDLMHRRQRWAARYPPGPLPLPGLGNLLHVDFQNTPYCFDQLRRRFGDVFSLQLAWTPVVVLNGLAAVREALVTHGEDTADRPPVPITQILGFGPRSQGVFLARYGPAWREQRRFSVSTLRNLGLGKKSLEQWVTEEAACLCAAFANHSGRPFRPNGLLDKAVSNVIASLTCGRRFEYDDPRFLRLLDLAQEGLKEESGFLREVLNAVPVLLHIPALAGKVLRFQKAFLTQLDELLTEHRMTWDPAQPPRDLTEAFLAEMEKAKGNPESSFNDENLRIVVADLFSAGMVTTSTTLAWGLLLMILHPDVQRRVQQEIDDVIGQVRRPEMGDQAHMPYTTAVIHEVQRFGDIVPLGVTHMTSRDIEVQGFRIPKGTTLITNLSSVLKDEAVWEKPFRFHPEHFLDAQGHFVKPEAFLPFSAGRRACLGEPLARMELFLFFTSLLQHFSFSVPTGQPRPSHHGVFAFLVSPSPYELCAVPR

For `CCC(c1nc2ncc(Cl)cc2[nH]1)[C@H]1CC[C@@H](c2ccnc3ccc(C(F)(F)F)cc32)CC1` (some centres undefined), the Papp amounted to 238 ×10⁻⁶ cm/s in series [1] and 263 ×10⁻⁶ cm/s in [27]. In addition, the IC50 in series [2] amounted to 4280 nM; in series [5] it was 1470 nM; in [6], 1930 nM; in [7], 3 nM; in series [9], 2 nM; in [12] it was 2550 nM. In addition, the IC50 in series [19] is 21 nM; in series [23], 1130 nM; in series [26], 242 nM. In addition, in [3], the AUC at 120 h came out at 43.6 µM·h. Also, the Papp A→B in series [4] was 11.3 ×10⁻⁶ cm/s. Besides, the half-life in series [8] is 1.58 h; in series [10], 0.35 h; in [11], 1.75 h; in series [13], 1.78 h; in series [14], 1 h; in [16], 0.283 h. The half-life is 0.9 h in [18], 0.683 h in series [22], above 2 h in series [24] and above 2 h in series [25]. In [15], the Papp B→A was determined as 6.6 ×10⁻⁶ cm/s. Besides, the values for the remaining at 10 min, 0.5 µM in series [17], in series [20] and in series [21] were 81%, 57% and 81%, respectively.
Consider `CCC(Nc1nnc(-c2ccc(OC)cc2)o1)[C@H]1CC[C@H](Oc2ccnc3ccccc23)CC1` (some centres undefined), for which the Emax in series [28] is above 50%. Moreover, the IC50 in series [7] was found to be 148 nM; in series [9], 13 nM; in series [19] it was 459 nM. Moreover, the remaining at 10 min, 0.5 µM in [17] came out at 88%; in series [20], 39%; in series [21], 83%. The EC50 in [29] is above 50000 nM.
With `C[C@@H](C(=O)Nc1ccc(Cl)cc1)[C@H]1CC[C@@H](c2ccnc3ccc(F)cc32)CC1`, the inhibition in vivo at 60 mg/kg in [30] stood at 61%. Further, the AUC at 120 h in series [31] was found to be 34.9 µM·h. Further, the remaining at 10 min, 0.5 µM in [17] stood at 86%. In series [32], the EC50 came out at 2 nM.
